From ChEMBL document CHEMBL1817572, “New, potent, selective, and short-acting peptidic V1a receptor agonists” (J Med Chem, 2011)
Numbered stars: 1 amine (or outer) side, 2 acyl side, 3 side chain; on linkers, the order of the positions; unused ones are H or OH. Bridge positions count the residues as written; N and C are the ends. Square brackets hold non-standard residues; d marks the D form. Peptide text beside a SMILES is read from it. * marks the point of attachment. Orn(Me) = CN(CCC[C@H](N[*:1])C(=O)[*:2])[*:3]; Ala(2-furyl) = N[C@@H](Cc1ccco1)C(=O)O; X4 = CONC(=O)CC[C@H](N[*:1])C(=O)[*:2]; Ala(cPent) = N[C@@H](CC1CCCC1)C(=O)O; Dab(iPr) = CC(C)NCC[C@H](N)C(=O)O; 3Pal = N[C@@H](Cc1cccnc1)C(=O)O; 2Thi = N[C@@H](Cc1cccs1)C(=O)O; 3Thi = N[C@@H](Cc1ccsc1)C(=O)O; Aad = N[C@@H](CCCC(=O)O)C(=O)O; Orn = NCCC[C@H](N)C(=O)O; Dab = NCC[C@H](N)C(=O)O; Ac4c = NC1(C(=O)O)CCC1; N(Me)OMe = CON(C)*; NHCH2CH2OH = OCCN*; X2 = CC(O)CN*

Legend:
Homo sapiens [1] = species on record: Homo sapiens; assay: Selectivity ratio of EC50 for human oxytocin receptor to EC50 for human vasopressin V1a receptor
Vasopressin V1a receptor = Vasopressin V1a receptor (Homo sapiens, UniProt P37288); assay: Agonist activity at recombinant human vasopressin V1a receptor expressed in HEK293 cells by luciferase reporter gene assay; type: functional, cell-based; details: read-out: EC50
Sequence of Vasopressin V1a receptor (P37288 whole entry): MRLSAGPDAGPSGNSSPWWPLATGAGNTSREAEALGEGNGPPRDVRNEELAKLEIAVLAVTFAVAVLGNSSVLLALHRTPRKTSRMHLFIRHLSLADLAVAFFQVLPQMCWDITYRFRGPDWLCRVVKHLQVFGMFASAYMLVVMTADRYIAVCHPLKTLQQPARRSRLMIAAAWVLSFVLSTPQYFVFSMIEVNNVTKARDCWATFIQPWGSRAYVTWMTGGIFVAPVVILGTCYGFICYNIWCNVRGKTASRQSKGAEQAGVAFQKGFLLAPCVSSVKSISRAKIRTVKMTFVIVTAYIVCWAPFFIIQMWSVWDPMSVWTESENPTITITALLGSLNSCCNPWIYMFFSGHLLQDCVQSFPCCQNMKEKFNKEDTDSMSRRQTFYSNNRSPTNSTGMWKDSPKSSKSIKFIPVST

Vasopressin V2 receptor = Vasopressin V2 receptor (Homo sapiens, UniProt P30518); assay: Agonist activity at recombinant human vasopressin V2 receptor expressed in HEK293 cells by luciferase reporter gene assay; type: functional, cell-based
Sequence of Vasopressin V2 receptor (P30518 whole entry): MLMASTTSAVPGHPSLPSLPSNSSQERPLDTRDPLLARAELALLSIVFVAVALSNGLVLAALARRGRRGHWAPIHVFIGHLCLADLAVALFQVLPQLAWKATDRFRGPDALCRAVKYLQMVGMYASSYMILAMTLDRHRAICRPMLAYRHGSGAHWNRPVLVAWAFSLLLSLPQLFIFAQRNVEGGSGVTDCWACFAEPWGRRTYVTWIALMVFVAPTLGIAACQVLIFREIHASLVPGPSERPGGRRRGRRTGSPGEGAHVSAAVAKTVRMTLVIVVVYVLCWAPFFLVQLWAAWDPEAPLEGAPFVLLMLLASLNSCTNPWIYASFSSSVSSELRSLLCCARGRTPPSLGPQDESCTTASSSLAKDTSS

[2] = target: Vasopressin V1a/V2 (Homo sapiens) (UniProt P30518+P37288); assay: Selectivity ratio of EC50 for human vasopressin V2 receptor to EC50 for human vasopressin V1a receptor
Sequence of Vasopressin V1a/V2 (Homo sapiens) (P30518 whole entry, looked up): as the sequence (P30518 whole entry) above
Sequence of Vasopressin V1a/V2 (Homo sapiens) (P37288 whole entry, looked up): as the sequence (P37288 whole entry) above

Homo sapiens [3] = species on record: Homo sapiens; assay: Selectivity ratio of EC50 for human vasopressin V1b receptor to EC50 for human vasopressin V1a receptor
Vasopressin V1b receptor = target: T1, Vasopressin V1b receptor (Homo sapiens, UniProt P47901); assay: Agonist activity at recombinant human vasopressin V1b receptor expressed in Flp-In-293 cells by luciferase reporter gene assay; type: functional, cell-based; details: read-out: EC50
T1 sequence (P47901 whole entry): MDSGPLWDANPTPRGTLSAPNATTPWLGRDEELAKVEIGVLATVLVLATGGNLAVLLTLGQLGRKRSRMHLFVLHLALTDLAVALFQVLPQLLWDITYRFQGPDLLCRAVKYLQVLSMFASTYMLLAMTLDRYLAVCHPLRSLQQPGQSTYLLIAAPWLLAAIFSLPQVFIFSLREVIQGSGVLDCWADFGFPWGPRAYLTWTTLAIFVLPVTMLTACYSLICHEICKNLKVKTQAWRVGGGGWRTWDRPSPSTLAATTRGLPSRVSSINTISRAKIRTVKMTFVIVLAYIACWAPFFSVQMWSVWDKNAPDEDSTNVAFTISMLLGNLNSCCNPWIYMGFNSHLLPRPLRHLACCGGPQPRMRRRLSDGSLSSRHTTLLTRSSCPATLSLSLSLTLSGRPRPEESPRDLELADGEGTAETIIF
In short: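 Reporter gene assays in HEK293 cells transiently cotransfected with V1a (human or rat) or human V2 receptor vector plus NFAT-luciferase (V1a) or CRE-luciferase (V2) reporter; V1b in Flp-In-293 stably expressing receptor, OT in CHO-K1 stably expressing receptor, both transiently transfected with NFAT-luciferase. Two days post-transfection, peptides added for 5 h at 37 °C, lysis with luciferin, luminescence read.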

Oxytocin receptor = target: T2, Oxytocin receptor (Homo sapiens, UniProt P30559); assay: Agonist activity at human OT receptor expressed in CHO-K1 cells by luciferase reporter gene assay; type: functional, cell-based
T2 sequence (P30559 whole entry): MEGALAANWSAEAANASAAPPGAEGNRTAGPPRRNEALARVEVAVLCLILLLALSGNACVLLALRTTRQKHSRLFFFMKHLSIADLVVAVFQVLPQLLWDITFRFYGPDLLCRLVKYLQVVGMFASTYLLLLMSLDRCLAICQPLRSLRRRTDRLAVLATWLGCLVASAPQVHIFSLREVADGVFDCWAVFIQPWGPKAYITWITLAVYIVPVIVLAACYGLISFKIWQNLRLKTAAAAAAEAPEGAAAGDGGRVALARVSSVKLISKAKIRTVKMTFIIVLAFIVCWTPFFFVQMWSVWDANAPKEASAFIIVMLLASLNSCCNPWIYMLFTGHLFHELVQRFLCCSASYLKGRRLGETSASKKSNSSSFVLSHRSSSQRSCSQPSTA

Ratio EC50 (Homo sapiens [1]) | EC50 (Vasopressin V1a receptor) | EC50 (Vasopressin V2 receptor; hek293, read-out: EC50) | EC50 (Vasopressin V2 receptor; read-out: pEC50 (converted)) | Ratio EC50 [2] | Ratio EC50 (Homo sapiens [3]) | EC50 (Vasopressin V1b receptor) | EC50 (Oxytocin receptor; cho-k1, read-out: EC50) | EC50 (Oxytocin receptor; read-out: pEC50 (converted)) | EC50 (Vasopressin V2 receptor; read-out: EC50) | EC50 (Oxytocin receptor; read-out: EC50) | Structure (SMILES)
> 1300 | 7.3 nM | > 10000 nM | > 10000 nM | > 1300 | 47 | 350 nM | > 10000 nM | > 10000 nM | – | – | CC[C@H](C)[C@@H]1NC(=O)[C@H](Cc2ccsc2)NC(=O)[C@@H](N)CSSC[C@@H](C(=O)N2CCC[C@H]2C(=O)N[C@@H](CCCN)C(=O)NCC(N)=O)NC(=O)[C@H](CC(N)=O)NC(=O)[C@H](CC(N)=O)NC1=O (H-C[3Thi]INNCP[Orn]G-NH2; disulfide 1-6)
47 | 2.2 nM | – | – | 150 | 95 | 210 nM | – | – | 330 nM | 105 nM | CC[C@H](C)[C@@H]1NC(=O)[C@H](Cc2ccco2)NC(=O)[C@@H](N)CSSC[C@@H](C(=O)N2CCC[C@H]2C(=O)N[C@@H](CCN)C(=O)NCC(N)=O)NC(=O)[C@H](CC(N)=O)NC(=O)[C@H](CCC(N)=O)NC1=O (H-C[Ala(2-furyl)]IQNCP[Dab]G-NH2; disulfide 1-6)
> 330 | 30 nM | > 10000 nM | > 10000 nM | > 330 | 6.6 | 200 nM | > 10000 nM | > 10000 nM | – | – | CC[C@H](C)[C@@H]1NC(=O)[C@H](Cc2cccnc2)NC(=O)[C@@H](N)CSSC[C@@H](C(=O)N2CCC[C@H]2C(=O)N[C@@H](CCN)C(=O)NCC(N)=O)NC(=O)[C@H](CC(N)=O)NC(=O)[C@H](CCC(N)=O)NC1=O (H-C[3Pal]IQNCP[Dab]G-NH2; disulfide 1-6)
> 71000 | 0.14 nM | – | – | 65 | 100 | 15 nM | > 10000 nM | > 10000 nM | 9.2 nM | – | NCCC[C@H](NC(=O)[C@@H]1CCCN1C(=O)[C@@H]1CSSC[C@H](N)C(=O)N[C@@H](Cc2ccccc2)C(=O)N[C@@H](Cc2ccccc2)C(=O)N[C@@H](CCC(N)=O)C(=O)N[C@@H](CC(N)=O)C(=O)N1)C(=O)NCC(N)=O (H-CFFQNCP[Orn]G-NH2; disulfide 1-6)
> 140 | 69 nM | – | – | 17 | 7.8 | 540 nM | > 10000 nM | > 10000 nM | 1200 nM | – | CC[C@H](C)[C@@H]1NC(=O)[C@H](Cc2ccccc2)NC(=O)[C@@H](N)CSSC[C@@H](C(=O)N2CCC[C@H]2C(=O)N[C@@H](CCCN)C(=O)NCC(N)=O)NC(=O)[C@H](CC(N)=O)NC(=O)[C@H](CCC(=O)N(C)OC)NC1=O (H-CFIE(N(Me)OMe)NCP[Orn]G-NH2; disulfide 1-6)
> 550 | 18 nM | – | – | 61 | 53 | 960 nM | > 10000 nM | > 10000 nM | 1100 nM | – | CC[C@H](C)[C@@H]1NC(=O)[C@H](Cc2ccccc2)NC(=O)[C@@H](N)CSSC[C@@H](C(=O)N2CCC[C@H]2C(=O)N[C@@H](CCNC(C)C)C(=O)NCC(N)=O)NC(=O)[C@H](CC(N)=O)NC(=O)[C@H](CCCC(N)=O)NC1=O (H-CFI[Aad](NH2)NCP[Dab(iPr)]G-NH2; disulfide 1-6)
> 1200 | 8 nM | > 10000 nM | > 10000 nM | > 1200 | 3.2 | 26 nM | > 10000 nM | > 10000 nM | – | – | CC[C@H](C)[C@@H]1NC(=O)[C@H](Cc2ccccc2)NC(=O)[C@@H](N)CSSC[C@@H](C(=O)N2CCC[C@H]2C(=O)N[C@@H](CCCN)C(=O)NCC(N)=O)NC(=O)[C@H](CC(N)=O)NC(=O)[C@H](CC(=O)NCCO)NC1=O (H-CFID(NHCH2CH2OH)NCP[Orn]G-NH2; disulfide 1-6)
> 1200 | 7.7 nM | > 10000 nM | > 10000 nM | > 1200 | 15 | 120 nM | > 10000 nM | > 10000 nM | – | – | CC[C@H](C)[C@@H]1NC(=O)[C@H](CC2CCCC2)NC(=O)[C@@H](N)CSSC[C@@H](C(=O)N2CCC[C@H]2C(=O)N[C@@H](CCCN)C(=O)NCC(N)=O)NC(=O)[C@H](CC(N)=O)NC(=O)[C@H](CC(N)=O)NC1=O (H-C[Ala(cPent)]INNCP[Orn]G-NH2; disulfide 1-6)
> 4100 | 2.4 nM | > 10000 nM | > 10000 nM | > 4100 | 27 | 65 nM | > 10000 nM | > 10000 nM | – | – | CC[C@H](C)[C@@H]1NC(=O)[C@H](Cc2ccccc2)NC(=O)[C@@H](N)CSSC[C@@H](C(=O)N2CCC[C@H]2C(=O)N[C@@H](CCCNC)C(=O)NCC(N)=O)NC(=O)[C@H](CC(N)=O)NC(=O)[C@H](CC(N)=O)NC1=O (H-CFINNCP[Orn(Me)]G-NH2; disulfide 1-6)
> 9000 | 1.1 nM | – | – | 1500 | 25 | 28 nM | > 10000 nM | > 10000 nM | 1700 nM | – | CC[C@H](C)[C@@H]1NC(=O)[C@H](Cc2ccccc2)NC(=O)[C@@H](N)CSSC[C@@H](C(=O)N2CCC[C@H]2C(=O)N[C@@H](CCCN)C(=O)NCC(N)=O)NC(=O)[C@H](CC(N)=O)NC(=O)[C@H](CCC(=O)NOC)NC1=O (H-CFI[X4]NCP[Orn]G-NH2; disulfide 1-6)
> 1900 | 5.2 nM | > 10000 nM | > 10000 nM | > 1900 | 5.3 | 28 nM | > 10000 nM | > 10000 nM | – | – | CC[C@H](C)[C@@H]1NC(=O)[C@H](Cc2ccccc2)NC(=O)[C@@H](N)CSSC[C@@H](C(=O)N2CCC[C@H]2C(=O)N[C@@H](CCCN)C(=O)NCC(N)=O)NC(=O)[C@H](CC(N)=O)NC(=O)[C@H](CC(=O)NCC(C)O)NC1=O (stereo partly drawn) (H-CFID(X2)NCP[Orn]G-NH2; disulfide 1-6)
> 1700 | 5.7 nM | > 10000 nM | > 10000 nM | > 1700 | 5.2 | 30 nM | > 10000 nM | > 10000 nM | – | – | CCNC(=O)C[C@@H]1NC(=O)[C@H]([C@@H](C)CC)NC(=O)[C@H](Cc2ccccc2)NC(=O)[C@@H](N)CSSC[C@@H](C(=O)N2CCC[C@H]2C(=O)N[C@@H](CCCN)C(=O)NCC(N)=O)NC(=O)[C@H](CC(N)=O)NC1=O (H-CFID(NHEt)NCP[Orn]G-NH2; disulfide 1-6)
> 830 | 12 nM | > 10000 nM | > 10000 nM | > 830 | 42 | 510 nM | > 10000 nM | > 10000 nM | – | – | CC[C@H](C)[C@@H]1NC(=O)[C@H](Cc2cccs2)NC(=O)[C@@H](N)CSSC[C@@H](C(=O)N2CCC[C@H]2C(=O)N[C@@H](CCN)C(=O)NCC(N)=O)NC(=O)[C@H](CC(N)=O)NC(=O)[C@H](CC(N)=O)NC1=O (H-C[2Thi]INNCP[Dab]G-NH2; disulfide 1-6)
> 1600 | 6 nM | – | – | 35 | 9.8 | 59 nM | – | 174 nM | 210 nM | > 10000 nM | CC[C@H](C)[C@@H]1NC(=O)[C@H](Cc2ccccc2)NC(=O)[C@@H](N)CSSC[C@@H](C(=O)N2CCC[C@H]2C(=O)N[C@@H](CCCN)C(=O)NCC(N)=O)NC(=O)[C@H](CC(N)=O)NC(=O)[C@H](CCC(=O)NC)NC1=O (H-CFIE(NHMe)NCP[Orn]G-NH2; disulfide 1-6)
> 1200 | 7.9 nM | > 10000 nM | > 10000 nM | > 1200 | 13 | 110 nM | > 10000 nM | > 10000 nM | – | – | CC[C@H](C)[C@@H]1NC(=O)C2(CCC2)NC(=O)[C@@H](N)CSSC[C@@H](C(=O)N2CCC[C@H]2C(=O)N[C@@H](CCCN)C(=O)NCC(N)=O)NC(=O)[C@H](CC(N)=O)NC(=O)[C@H](CC(N)=O)NC1=O (H-C[Ac4c]INNCP[Orn]G-NH2; disulfide 1-6)
